Test results reported in ChEMBL document CHEMBL5058577, “EUbOPEN Chemogenomics Library 2 (Multiplex)” (2022).

Tested on: HEK-293T
Test: Multiplex assay against HEK293T
Assay type: toxicity, cell-based
Conditions: human
Procedure, shortened: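 Live cells were stained at seeding with Hoechst33342, BioTracker Green Microtubule Cytoskeleton Dye, MitoTracker Red and Annexin V Alexa Fluor 680. Following compound addition, they were imaged on a CQ1 microscope at 37°C and 5% CO2 and gated by CellPathfinder machine learning into Hoechst high-intensity objects or normal cells, with normal cells split into healthy, pyknosed or fragmented nuclei and pyknosed cells into mitotic or apoptotic. Tubulin, mitochondrial-mass and membrane-permeability phenotypes are per cents of healthy-nucleus cells.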

[1] = 12 h, 1 µM, compound concentration 1 uM, replicate 1
[2] = 12 h, 1 µM, compound concentration 1 uM, replicate 2
[3] = 12 h, 10 µM, compound concentration 10 uM, replicate 1
[4] = 12 h, 10 µM, compound concentration 10 uM, replicate 2
[5] = 24 h, 1 µM, compound concentration 1 uM, replicate 1
[6] = 24 h, 1 µM, compound concentration 1 uM, replicate 2
[7] = 24 h, 10 µM, compound concentration 10 uM, replicate 1
[8] = 24 h, 10 µM, compound concentration 10 uM, replicate 2
[9] = 48 h, 1 µM, compound concentration 1 uM, replicate 1
[10] = 48 h, 1 µM, compound concentration 1 uM, replicate 2
[11] = 48 h, 10 µM, compound concentration 10 uM, replicate 1
[12] = 48 h, 10 µM, compound concentration 10 uM, replicate 2

C[C@H](N)COC(=O)[C@@H](CCCCN)NC(=O)Cc1c(-c2ccc3ccccc3c2)[nH]c2c1ccc1ccccc12
Population Apoptotic (%) [1]: 22%
Population Fragmented Nuclei (%) [1]: 6%
Population Healthy Nuclei (%) [1]: 82%
Population Hoechst High Intensity Objects (%) [1]: 8%
Population Membrane Permeable-Phenotype (%) [1]: 0%
Population Mitochondria Different-Phenotype (%) [1]: 37%
Population Mitotic Cells (%) [1]: 77%
Population Normal (%) [1]: 91%
Population Pyknosed Nuclei (%) [1]: 10%
Population Tubulin-Different-Phenotype (%) [1]: 27%
Total Cell Count [1]: 458
Population Apoptotic (%) [2]: 51%
Population Fragmented Nuclei (%) [2]: 8%
Population Healthy Nuclei (%) [2]: 74%
Population Mitochondria Different-Phenotype (%) [2]: 65%
Population Mitotic Cells (%) [2]: 48%
Population Pyknosed Nuclei (%) [2]: 16%
Population Tubulin-Different-Phenotype (%) [2]: 30%
Total Cell Count [2]: 291
Population Apoptotic (%) [3]: 41%
Population Fragmented Nuclei (%) [3]: 7%
Population Healthy Nuclei (%) [3]: 78%
Population Hoechst High Intensity Objects (%) [3]: 11%
Population Membrane Permeable-Phenotype (%) [3]: 0%
Population Mitochondria Different-Phenotype (%) [3]: 60%
Population Mitotic Cells (%) [3]: 58%
Population Normal (%) [3]: 88%
Population Pyknosed Nuclei (%) [3]: 14%
Population Tubulin-Different-Phenotype (%) [3]: 54%
Total Cell Count [3]: 435
Population Apoptotic (%) [4]: 61%
Population Fragmented Nuclei (%) [4]: 5%
Population Hoechst High Intensity Objects (%) [4]: 7%
Population Mitochondria Different-Phenotype (%) [4]: 72%
Population Mitotic Cells (%) [4]: 38%
Population Normal (%) [4]: 93%
Population Pyknosed Nuclei (%) [4]: 16%
Population Tubulin-Different-Phenotype (%) [4]: 50%
Total Cell Count [4]: 343
Population Apoptotic (%) [5]: 25%
Population Fragmented Nuclei (%) [5]: 9%
Population Healthy Nuclei (%) [5]: 77%
Population Hoechst High Intensity Objects (%) [5]: 4%
Population Membrane Permeable-Phenotype (%) [5]: 0%
Population Mitochondria Different-Phenotype (%) [5]: 24%
Population Mitotic Cells (%) [5]: 75%
Population Normal (%) [5]: 95%
Population Pyknosed Nuclei (%) [5]: 12%
Population Tubulin-Different-Phenotype (%) [5]: 19%
Total Cell Count [5]: 638
Population Apoptotic (%) [6]: 54%
Population Fragmented Nuclei (%) [6]: 7%
Population Healthy Nuclei (%) [6]: 80%
Population Hoechst High Intensity Objects (%) [6]: 7%
Population Membrane Permeable-Phenotype (%) [6]: 1%
Population Mitochondria Different-Phenotype (%) [6]: 47%
Population Mitotic Cells (%) [6]: 45%
Population Normal (%) [6]: 92%
Population Tubulin-Different-Phenotype (%) [6]: 25%
Total Cell Count [6]: 352
Population Apoptotic (%) [7]: 41%
Population Fragmented Nuclei (%) [7]: 6%
Population Healthy Nuclei (%) [7]: 78%
Population Hoechst High Intensity Objects (%) [7]: 6%
Population Membrane Permeable-Phenotype (%) [7]: 0%
Population Mitochondria Different-Phenotype (%) [7]: 57%
Population Mitotic Cells (%) [7]: 58%
Population Normal (%) [7]: 93%
Population Pyknosed Nuclei (%) [7]: 14%
Population Tubulin-Different-Phenotype (%) [7]: 45%
Total Cell Count [7]: 539
Population Apoptotic (%) [8]: 48%
Population Fragmented Nuclei (%) [8]: 9%
Population Healthy Nuclei (%) [8]: 80%
Population Hoechst High Intensity Objects (%) [8]: 7%
Population Mitochondria Different-Phenotype (%) [8]: 54%
Population Mitotic Cells (%) [8]: 51%
Population Normal (%) [8]: 92%
Population Pyknosed Nuclei (%) [8]: 10%
Population Tubulin-Different-Phenotype (%) [8]: 42%
Total Cell Count [8]: 439
Population Apoptotic (%) [9]: 15%
Population Fragmented Nuclei (%) [9]: 13%
Population Healthy Nuclei (%) [9]: 78%
Population Hoechst High Intensity Objects (%) [9]: 4%
Population Membrane Permeable-Phenotype (%) [9]: 2%
Population Mitochondria Different-Phenotype (%) [9]: 16%
Population Mitotic Cells (%) [9]: 84%
Population Normal (%) [9]: 95%
Population Pyknosed Nuclei (%) [9]: 7%
Population Tubulin-Different-Phenotype (%) [9]: 13%
Total Cell Count [9]: 963
Population Apoptotic (%) [10]: 37%
Population Fragmented Nuclei (%) [10]: 11%
Population Healthy Nuclei (%) [10]: 79%
Population Membrane Permeable-Phenotype (%) [10]: 0%
Population Mitochondria Different-Phenotype (%) [10]: 29%
Population Mitotic Cells (%) [10]: 62%
Population Pyknosed Nuclei (%) [10]: 9%
Population Tubulin-Different-Phenotype (%) [10]: 17%
Total Cell Count [10]: 540
Population Apoptotic (%) [11]: 27%
Population Fragmented Nuclei (%) [11]: 13%
Population Healthy Nuclei (%) [11]: 78%
Population Hoechst High Intensity Objects (%) [11]: 6%
Population Membrane Permeable-Phenotype (%) [11]: 0%
Population Mitochondria Different-Phenotype (%) [11]: 44%
Population Mitotic Cells (%) [11]: 72%
Population Normal (%) [11]: 93%
Population Pyknosed Nuclei (%) [11]: 7%
Population Tubulin-Different-Phenotype (%) [11]: 33%
Total Cell Count [11]: 781
Population Apoptotic (%) [12]: 32%
Population Fragmented Nuclei (%) [12]: 14%
Population Healthy Nuclei (%) [12]: 79%
Population Hoechst High Intensity Objects (%) [12]: 4%
Population Mitochondria Different-Phenotype (%) [12]: 43%
Population Mitotic Cells (%) [12]: 67%
Population Normal (%) [12]: 95%
Population Pyknosed Nuclei (%) [12]: 6%
Population Tubulin-Different-Phenotype (%) [12]: 35%
Total Cell Count [12]: 681
